Test results taken from ChEMBL document CHEMBL2157863, “Synthesis and evaluation of novologues as C-terminal Hsp90 inhibitors with cytoprotective activity against sensory neuron glucotoxicity” (J Med Chem, 2012).
The source made the active and inactive calls. The rule behind the calls is not given here.

Experiments:
[1] = Cytoprotective activity against glucotoxicity in Sprague-Dawley rat DRG neurons assessed as cell viability at 1 uM by calcein-AM assay; type: functional; settings: DRG neuron, read-out: Activity
Summary of the method: (§1)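 Dorsal root ganglion neurons came from embryonic day 15–18 Sprague Dawley rats. They were trypsin-dissociated and grown on collagen in Neurobasal medium with 25 mM glucose, B-27 and 50 ng/ml NGF. Fluorodeoxyuridine and cytosine arabinoside were given for 2 days. On day 3, neurons received compound plus 20 mM excess glucose (45 mM total) for 4 h. Viability was read with 2 μM calcein AM, 30 min at 37°C, ex 485/em 520 nm, normalized to well protein.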

[2] = Cytoprotective activity against glucotoxicity in Sprague-Dawley rat DRG neurons assessed as cell viability by calcein-AM assay; type: functional; settings: DRG neuron; summary of the method: as §1
[3] = Ratio of KU-32 ED50 to compound ED50 for cytoprotective activity against glucotoxicity in Sprague-Dawley rat DRG neurons; type: functional, DRG neuron
[4] = biological target: T1, Heat shock protein HSP90 (Homo sapiens) (UniProt P07900+P08238); experiment: Inhibition of HSP90 in human MCF7 cells assessed as degradation of Akt up to 5 uM after 24 hrs by immunoblot analysis; type: cell-based
Summary of the method: (§2)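 MCF7 cells were exposed to compound for 24 h. Lysates were immunoblotted for the Hsp90 clients Her2, Raf and Akt, with β-actin as loading control. Geldanamycin at 500 nM served as the positive control for client degradation.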

Nucleic Acid [5] = experiment: Activation of human HSP70 promoter transfected in rat 50B11 cells at 10 to 1000 nM after 16 hrs by luciferase reporter gene assay; type: cell-based
Summary of the method: (§3)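 50B11 immortalized sensory neurons were grown in DMEM with 25 mM glucose, 10% FCS and 5 μg/ml blasticidin. They were lipofected with a luciferase reporter driven by the human Hsp70 promoter, which carries two heat shock elements. Cells were re-seeded after 24 h and exposed to compound for 16 h. Luciferase in lysates was normalized to total protein per well, with triplicate wells in at least three experiments.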

[6] = biological target: T1, Heat shock protein HSP90 (Homo sapiens); experiment: Inhibition of HSP90 in human MCF7 cells assessed as degradation of Raf up to 5 uM after 24 hrs by immunoblot analysis; type: cell-based; summary of the method: as §2
[7] = biological target: T1, Heat shock protein HSP90 (Homo sapiens); experiment: Inhibition of HSP90 in human MCF7 cells assessed as degradation of Her2 up to 5 uM after 24 hrs by immunoblot analysis; type: cell-based; summary of the method: as §2
DRG neuron = experiment: Induction of HSP70 protein expression in Sprague-Dawley rat DRG neurons at 10 to 1000 nM; type: functional
Summary of the method: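 Rat embryonic DRG neurons were preincubated overnight with 10–1000 nM compound or DMSO, then exposed to 4 h hyperglycemia. Hsp70 and β-actin were measured by immunoblot. Band intensity of Hsp70 was normalized to β-actin and expressed as fold of control.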

Nucleic Acid [8] = experiment: Activation of human HSP70 promoter transfected in rat 50B11 cells at 1 uM after 16 hrs by luciferase reporter gene assay; type: cell-based; summary of the method: as §3

| SMILES | viability at 1 µM [1] | also measured |
| --- | --- | --- |
| CO[C@@H]1[C@@H](O)[C@@H](O)[C@H](Oc2ccc(CCNC(C)=O)c(-c3cccnc3)c2)OC1(C)C | 61% |  |
| CO[C@@H]1[C@@H](O)[C@@H](O)[C@H](Oc2ccc(CCNC(C)=O)c(-c3ccc(F)cc3)c2)OC1(C)C | 75% |  |
| CO[C@@H]1[C@@H](O)[C@@H](O)[C@H](Oc2ccc(CCNC(C)=O)c(-c3cccc(C(F)(F)F)c3)c2)OC1(C)C | 83% | EC50 [2]: 188 nM |
| CO[C@@H]1[C@@H](O)[C@@H](O)[C@H](Oc2ccc(CCNC(C)=O)c(-c3cccc(C)c3)c2)OC1(C)C | 82% |  |
| CO[C@@H]1[C@@H](O)[C@@H](O)[C@H](Oc2ccc(CCNC(C)=O)c(-c3ccncc3)c2)OC1(C)C | 81% |  |
| CO[C@@H]1[C@@H](O)[C@@H](O)[C@H](Oc2ccc(CCNC(C)=O)c(-c3ccccc3)c2)OC1(C)C | 76% |  |
| CO[C@@H]1[C@@H](O)[C@@H](O)[C@H](Oc2ccc(C3CC=CCC3NC(C)=O)c(-c3cccc(C(F)(F)F)c3)c2)OC1(C)C (mixture of isomers) | 69% |  |
| CO[C@@H]1[C@@H](O)[C@@H](O)[C@H](Oc2ccc(CCNC(C)=O)c(-c3ccc(O)cc3)c2)OC1(C)C | 67% |  |
| CO[C@@H]1[C@@H](O)[C@@H](O)[C@H](Oc2ccc(CCNC(C)=O)c(-c3cccc(F)c3)c2)OC1(C)C [CEMDOMESPIB] | 95% | EC50 [2]: 13 nM; Ratio ED50 [3]: 14; inhibition [4]: inactive; Activity (Nucleic Acid [5]): Active; inhibition [6]: inactive; inhibition [7]: inactive; Activity (DRG neuron): Active |
| CO[C@@H]1[C@@H](O)[C@@H](O)[C@H](Oc2ccc(CCNC(C)=O)c(-c3ccccc3SC)c2)OC1(C)C | 83% | EC50 [2]: 384 nM |
| COc1cccc(-c2cc(O[C@@H]3OC(C)(C)[C@H](OC)[C@@H](O)[C@H]3O)ccc2CCNC(C)=O)c1 | 78% |  |
| CO[C@@H]1[C@@H](O)[C@@H](O)[C@H](Oc2ccc(CCNC(C)=O)c(-c3cccc(CN4CCOCC4)c3)c2)OC1(C)C | 83% |  |
| CO[C@@H]1[C@@H](O)[C@@H](O)[C@H](Oc2ccc(C3CC=CCC3NC(C)=O)c(-c3cccc(F)c3)c2)OC1(C)C (mixture of isomers) | 78% |  |
| CO[C@@H]1[C@@H](O)[C@@H](O)[C@H](Oc2ccc(CCNC(C)=O)c(-c3ccccc3Cl)c2)OC1(C)C | 71% |  |
| COc1ccccc1-c1cc(O[C@@H]2OC(C)(C)[C@H](OC)[C@@H](O)[C@H]2O)ccc1CCNC(C)=O | 92% | Activity (Nucleic Acid [8]): Active |
| CO[C@@H]1[C@@H](O)[C@@H](O)[C@H](Oc2ccc(CCNC(C)=O)c(-c3ccc4c(c3)OCO4)c2)OC1(C)C | 83% | EC50 [2]: 18.4 nM; Activity (Nucleic Acid [5]): inactive; Activity (DRG neuron): inactive |
| CO[C@@H]1[C@@H](O)[C@@H](O)[C@H](Oc2ccc(CCNC(C)=O)c(-c3cccc(Cl)c3)c2)OC1(C)C | 90% |  |
| CO[C@@H]1[C@@H](O)[C@@H](O)[C@H](Oc2ccc3cc(NC(C)=O)c(=O)oc3c2C)OC1(C)C | 86% | EC50 [2]: 240 nM; Activity (Nucleic Acid [5]): Active; Activity (DRG neuron): Active |
| CO[C@@H]1[C@@H](O)[C@@H](O)[C@H](Oc2ccc(CCNC(C)=O)c(-c3ccc(C(F)(F)F)cc3)c2)OC1(C)C | 74% |  |
